Published values collected from several papers.
Each line is one published result; the experiments were not run side by side.
Matrix: plasma

| SMILES | test system | conditions | Tmax [h] |
| --- | --- | --- | --- |
| OC[C@H]1O[C@@H](c2cc(Cc3ccc(C4CC4)cc3)c(Cl)c3c2CCO3)[C@H](O)[C@@H](O)[C@@H]1O | human | oral, 0.3 mg, single dose, fed, healthy volunteers | 2 |
| CC(C)n1cc(C#N)c2cc(-n3cc(C(=O)O)cn3)ccc21 | human | oral, 200 mg, single dose, fasted, healthy volunteers | 4.01 |
| O=C(COc1ccc(Cl)cc1)NC12CC(c3nnc([C@H]4C[C@@H](OC(F)(F)F)C4)o3)(C1)C2 | human | oral, 260 mg, multiple doses, once daily, steady state, healthy volunteers | 3 |
| Cc1cn([C@H]2C[C@H](N=[N+]=[N-])[C@@H](CO)O2)c(=O)[nH]c1=O | human | oral, 600 mg, single dose, healthy volunteers | 0.62 |
| COc1ccc(F)cc1C(=O)NCc1ccc(-c2nn([C@@H](C)C(F)(F)F)c(N)c2C(N)=O)cc1 | male human | oral, 200 mg, single dose | 5 |
| N#Cc1cccc(-c2ccc3ncc(-c4cc(F)cc(F)c4)c(N4CCC(N)CC4)c3c2)c1O | male human | intravenous, 50 µg | 0.03 |
| COc1ccc2c(c1)CN(C(=O)CCN1CCC(Cc3ccccc3)CC1)CC[S@@+]2[O-] | male human | intravenous, 0.05 mg/kg, healthy volunteers | 0 |
| C[C@@H](Oc1ccc(S(C)(=O)=O)cc1C(=O)N1C[C@@H]2C[C@]2(c2cc(C(F)(F)F)on2)C1)C(F)(F)F | human | oral, 10 mg, single dose, fasted | 3.5 |
| CC(=O)N(C)[C@H]1CCN(C(=O)c2cnc3c(c2)C[C@](C)(c2ccc(F)cc2)N3)C1 | male human | oral, 15 mg, multiple doses, once daily, steady state | 1.14 |
